According to the RNAGym collection of RNA variant scans (doi:10.1126/science.aae0568):
Fewer inactive variants are shown than the library holds.

B1: tRNA (parent)
chain: GUUCCGUUGGCGUAAUGGUAACGCGUCUCCCUCCUAAGGAGAAGACUGCGGGUUCGAGUCCCGUACGGAACG

Variants of: B1
Experiment: yeast fitness relative to wild type (ratio to wild type); higher = fitter; tRNA-Arg(CCU), competitive growth, 37 C, YPD
Outline: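 Amplicons of the tRNA-Arg(CCU) gene were sequenced, 100-nucleotide paired-end, from the start population and from each end population of a pooled yeast competition. The competition, in six parallel replicates, lasted 24 hours in YPD at 37°C. Fitness relative to wild type was calculated from changes in genotype frequencies. Genotypes had to have ≥ 100 starting reads, and estimates < 0.5 were set to 0.5.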

| Variant | yeast fitness |
| --- | --- |
| GUUCCGUUGGCGUCAUGGUAACGCGUCUCCCUCCUAAGGAGAGGACUGCGGGUUCGAGUCCCGUACGGAACG [A14C A43G] | 0.628 |
| GUUCCGUUGGCGUCAUGGUUACGCGUGUCCCUCCUAAGGAGAAGACUGCGGGCUCGAGUCCCGUACGGAACG [A14C A20U C27G U53C] | ≤ 0.5 |
| GUUCCGUUGGCGUCAUGGUCACGCGUCUCCCUCCUAAGGAGGAAACUGCGGGUUCGAGUCCCGUACGGAACG [A14C A20C A42G G44A] | 0.633 |
| GUUCCGUUGGCGUCAUGGUAACGCGUCUCCCUCCUAAGGUGAAGACUGCGGGUUCCAGUCCCGUACUGAACG [A14C A40U G56C G67U] | ≤ 0.5 |
| GUUCCGUUGGCGUCAUGGUAACGCGUCUCCCUCCUAAGGCCAAGACUGUGGGUUAGAGUCCCGUACGGAUCG [A14C A40C G41C C49U C55A A70U] | ≤ 0.5 |
| GUUCCGUUGGCGUCAUGGUCACGCGUCUCACUCGUAAGGAGAAGACUGCGGGUUCGAGUCCCGUAAGGAACG [A14C A20C C30A C34G C66A] | ≤ 0.5 |
| GUUCCGUUGGCGUCAUGGUAACGCGUCUCCCUCCUAAGGAGAAGCCUGCGGGUUCGAGUGCCGUACGGAACG [A14C A45C C60G] | ≤ 0.5 |
| GUUCCGUUGGCGUCGUGGUAACGCGUCUCCCUCCUAAGGAGAACACUGCGGGUUCGAGUACCGUACGGAACG [A14C A15G G44C C60A] | ≤ 0.5 |
| GUUCCGUUGGCGUCAUGGUACCGUGUCUCCCUCCUUAGGAGAUGACUGCGGGUUCGAGUCCCGUCUGGAACG [A14C A21C C24U A36U A43U A65C C66U] | ≤ 0.5 |
| GUUCCGUUGGCGUCAUGGUAACGCGUCUCCCUCCUGAGGAGCAGACUGCGGGUUCGAGUCCCGUACGGAACG [A14C A36G A42C] | 0.533 |
| GUUCCGUUGGCGUCAUGGUUACGCGUGUCCCUCCUAAGGAGAAGACUGCGGGUUCGAGCCACGUACGGAACG [A14C A20U C27G U59C C61A] | ≤ 0.5 |
| GUUCCGUUGGCGUCAUGGUACCGUGUCUCCCUCCUUAGGAGAUGACUGCGGGUUCAACUCCCGUAAGGAACG [A14C A21C C24U A36U A43U G56A G58C C66A] | ≤ 0.5 |
| GUUCCGUUGGCGUCAUGGUAGCGCGUCUACCUCUUAAGGAGAAGACUGCGGGUUCGAGUCCCGUACGGUACG [A14C A21G C29A C34U A69U] | 0.638 |
| GUUCCGUUGGCGUCAUGGUAACGCGUCUCCCUCCUAAGGGGAAGACUGCGGGUUCGGGUCCCGUACGGAACG [A14C A40G A57G] | 0.539 |
| GUUCCGUUGGCGUCUUGGUAACGCGUUUCCCCCCGAAGGAGAAGACUGCGGGUUCGAGUCCCGUACGGAACG [A14C A15U C27U U32C U35G] | 0.584 |
| GUUCCGUUGGCGUCAUGGUUACGCGUCUCAAUCCUAAGGAGAAGACUGCGGAUUCGAGUCCCGUACGUAACG [A14C A20U C30A C31A G52A G68U] | 0.551 |
| GUUCCGUUGGCGUCUUGGUAACGCGUCUCCCUCCUAAGGCGAAGACUACGGGUUCGAGUCCCGUACGGAACG [A14C A15U A40C G48A] | ≤ 0.5 |
| GUUCCGUUGGCGUCAUGGUACCGCGUCUGCCUCCUAAGGAGAAGACUGCGGGUUCGAGUCCCGUACGGAACG [A14C A21C C29G] | ≤ 0.5 |
| GUUCCGUUGGCGUCAUGGUGAUGCGUCUCUCUCCUAAGGAGAAGACUGCGGGUUCGAGUCCCGUACGGAACG [A14C A20G C22U C30U] | ≤ 0.5 |

| Variant | yeast fitness |
| --- | --- |
| GUUCCGUUGGCGUCAUGGUACCGCGUUUCCCUCCUAAGGAGAAGACUGCGGGUUCGAGUCCUGUACGGCACG [A14C A21C C27U C62U A69C] | ≤ 0.5 |
| GUUCCGUUGGCGUCAUGGUAACGCGUCUCCCUCCUCAGGAGAAGACUGCGGGUUCGAGUCCCGUACGGAACG [A14C A36C] | 0.564 |
| GUUCCGUUGGCGUCAUGGUAACGCGUCUCCCUCCUUAGGAGAAGACUGCGGGUUCGAGUCCCGUACGGAACG [A14C A36U] | 0.591 |
| GUUCCGUUGGCGUCAUGGUAACGCGUCUCCCUCCUGAGGAGAAGACUGCGGGUUCGAGUCCCGUACGGAACG [A14C A36G] | 0.644 |
| GUUCCGUUGGCGUCAUGGUUACGCGUCUCCCUCCUAAGGAGAAGACUGCGGGUUCGAGUCCCGUACGGCACG [A14C A20U A69C] | ≤ 0.5 |
| GUUCCGUUGGCGUCAUGGUUACGCGUCUCCCUCCUAAGGAGAAGACUGCGGGUUCGAGUCCCGUACGGUACG [A14C A20U A69U] | 0.532 |
| GUUCCGUUGGCGUCAUGGUAGCGCAUCUCCCUUCUAAGGAGAAGACUGCGGGUUCGAGUCACGUACGGUACG [A14C A21G G25A C33U C61A A69U] | ≤ 0.5 |
| GUUCCGUUGGCGUCAUGGUAUUGCGUCUCCCUCCUAGGGAGAAACAUGCGGGUUUGAGGCCCGUACGGAACG [A14C A21U C22U A37G G44A A45C C46A C55U U59G] | 0.608 |
| GUUCCGUUGGCGUCAUGGUGACGCGUUUCCCUCCUAAGGAGAAGACUGCGGGUUCGAGUCCUGUACGGAACG [A14C A20G C27U C62U] | ≤ 0.5 |
| GUUCCGUUGGCGUCAUGGUUACGCGUCUCCCUUCUAAGGAGAAGACUGCGGGUUCGAGUCCCGUACGGAACG [A14C A20U C33U] | ≤ 0.5 |
| GUUCCGUUGGCGUCUUGGUAACGCGUCUCCCUCCUAAGGAGAAGACGGCGGGUUCGAGUCCCGUACGGAACG [A14C A15U U47G] | ≤ 0.5 |
| GUUCCGUUGGCGUCAUGGUUACGCGUCUCCCUCCCAAGGAGAAGACUGCGGGUUCGAGUCCCGUGCGGUACG [A14C A20U U35C A65G A69U] | ≤ 0.5 |
| GUUCCGUUGGCGUCAUGGUAACGCGUCUCCCUCCUAAGGGGAAGACUGUGGGUUCGAAUCCCGUACGGAACG [A14C A40G C49U G58A] | ≤ 0.5 |
| GUUCCGUUGGCGUCAUGGUUACGCGUCUCCCUCCUAAGGAGAAGACUGCGGGUUCGAGUCCCGUAAGGAACG [A14C A20U C66A] | ≤ 0.5 |
| GUUCCGUUGGCGUCAUGGUAGCGCGUCUACCUCUUAAGGAGAAGACUGCGGGUUCGAGUCCCGUACGGAACG [A14C A21G C29A C34U] | 0.612 |
| GUUCCGUUGGCGUCUAGGUAACGCGUCUCCCUCCUAAGGAGAAAACUGCGGGUUCGUGUCCCGUACGGAACG [A14C A15U U16A G44A A57U] | ≤ 0.5 |
| GUUCCGUUGGCGUCAUGGUAACGCGUCUCCCUCCUAAGGAGAGGACUGCGGGUUCGAGUCCCGUACGCAACG [A14C A43G G68C] | 0.65 |
| GUUCCGUUGGCGUCAUGGUAACGCGUCUCCCUCCUCAGGAGAAGACUGCGGGUUCGAGUCCCGUACGGUACG [A14C A36C A69U] | 0.905 |
| GUUCCGUUGGCGUCAUGGUUACGCGUCUCCCUCCUAAGGAGAAGACUGCGGGUUCGAGUCCCGUACGGAACG [A14C A20U] | 0.641 |
